ChEMBL document CHEMBL1125291, “New 8-(trifluoromethyl)-substituted quinolones. The benefits of the 8-fluoro group with reduced phototoxic risk” (1992)
≈ marks a conversion by molar mass, not a printed value. Where “and” joins values, the source holds several entries; their conditions need not be identical. Identical values can stand only once.

Legend:
[1] = Number of mice which show positive phototoxic reaction in 5 mice at peroral dose; assay type: functional, Mus musculus
Outline: (§1)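 Depilated female CD-1 mice got a single oral (gavage) or subcutaneous dose, then UVA (320–400 nm) exposure for 3 h starting 1 h post-dose. This was repeated for up to 4 consecutive days. Initial doses were 30, 100 and 300 mg/kg. PTD50 was derived by probit. First day of positive reaction and no-effect dose were taken from the raw data.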

[2] = Number of mice which show positive phototoxic reaction in 5 mice at subcutaneous dose; assay type: functional, Mus musculus; outline: as §1
Escherichia coli [3] = test: In vivo efficacy in mouse protection test in Escherichia coli Vogel administered by subcutaneous injection.; assay type: functional
Outline: (§2)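 Acute lethal systemic infections in female Charles River CD-1 mice. A single dose was given at challenge, orally by gavage or by subcutaneous injection. PD50 (median protective dose, mg/kg) was determined.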

Escherichia coli [4] = test: In vivo efficacy in mouse protection test in Escherichia coli Vogel dose administered orally by gavage.; assay type: functional; outline: as §2
Escherichia coli [5] = test: Minimum inhibitory concentration (MIC) against gram negative bacteria Escherichia coli H-560.; assay type: functional
Outline: (§3)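 MICs were determined by standard broth microtitration against 11 Gram-positive and Gram-negative organisms, in µg/mL. Values come from duplicate or triplicate experiments and are accurate to ±50%.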

Escherichia coli [6] = test: Minimum inhibitory concentration (MIC) against gram negative bacteria Escherichia coli Vogel.; assay type: functional; outline: as §3
Klebsiella pneumoniae = test: Minimum inhibitory concentration (MIC) against gram negative bacteria Klebsiella pneumoniae MGH-2.; assay type: functional; outline: as §3
Mus musculus [7] = test: Dose required to induce phototoxic reaction in 50% of mice by […] reactions at different dosage forms after sc administration; assay type: functional
Outline: (§4)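 Phototoxic skin reaction test in depilated female CD-1 mice. A single oral dose (gavage) or subcutaneous dose was given, followed 1 h later by 3 h of UVA exposure (320–400 nm). The regimen was repeated for up to 4 consecutive days, with initial doses of 30, 100 and 300 mg/kg. PTD50 was derived by the probit method. The first day of positive reaction and the no-effect dose were taken from the raw data.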

Mus musculus [8] = organism: Mus musculus; test: Dose required to induce phototoxic reaction in 50% of mice by probit method at different dosage forms.; assay type: functional
Mus musculus [9] = test: (§5) Maximum tolerance dose was measured for phototoxic skin reaction by sc administration; assay type: functional; outline: as §1
Mus musculus [10] = organism: Mus musculus; test: Dose which has no effect to induce phototoxic reaction in 50% of mice by probit method.; assay type: functional
Mus musculus [11] = test: Compound's dose which has no effect to induce phototoxic reaction in 50% of mice by […] reactions after sc administration; assay type: functional; outline: as §4
Mus musculus [12] = test: Days of the first positive reaction in […] mice after sc administration; assay type: functional; outline: as §4
Mus musculus [13] = test: Maximum tolerance dose was measured for phototoxic skin reaction by po administration; assay type: functional
Mus musculus [14] = test: as §5; assay type: functional; outline: as §1; remark: listed apart in the source
[15] = Minimum inhibitory concentration (MIC) against gram negative bacteria Prot. rettgeri M-1771.; assay type: functional, Providencia rettgeri; outline: as §3
Pseudomonas aeruginosa [16] = test: In vivo efficacy (s.c.) against Pseudomonas aeruginosa in mouse protection test; assay type: functional; outline: as §2
Pseudomonas aeruginosa [17] = test: In vivo efficacy (orally) against Pseudomonas aeruginosa in mouse protection test; assay type: functional; outline: as §2
Pseudomonas aeruginosa [18] = test: Minimum inhibitory concentration (MIC) against gram negative bacteria Pseudomonas aeruginosa UI-18.; assay type: functional; outline: as §3
Streptococcus pyogenes [19] = test: In vivo efficacy (s.c.) against Streptococcus pyogenes C-203 in mouse protection test; assay type: functional; outline: as §2
Streptococcus pyogenes [20] = test: In vivo efficacy (orally) against Streptococcus pyogenes C-203 in mouse protection test; assay type: functional; outline: as §2
Staphylococcus aureus [21] = test: Minimum inhibitory concentration (MIC) against gram positive bacteria Staphylococcus aureus H-228.; assay type: functional; outline: as §3
Staphylococcus aureus [22] = test: Minimum inhibitory concentration (MIC) against gram positive bacteria Staphylococcus aureus UC-76.; assay type: functional; outline: as §3
Enterococcus faecalis = test: Minimum inhibitory concentration (MIC) against gram positive bacteria Streptococcus faecalis MGH-2.; assay type: functional; outline: as §3
Streptococcus pneumoniae [23] = test: Minimum inhibitory concentration (MIC) against gram positive bacteria Streptococcus pneumoniae SV-1.; assay type: functional; outline: as §3
Streptococcus pyogenes [24] = test: Minimum inhibitory concentration (MIC) against gram positive bacteria Streptococcus pyogenes C-203.; assay type: functional; outline: as §3
Streptococcus pneumoniae [25] = test: In vivo efficacy (s.c.) against Streptococcus pneumoniae SV-1 in mouse protection test; assay type: functional; outline: as §2
Streptococcus pneumoniae [26] = test: In vivo efficacy (orally) against Streptococcus pneumoniae SV-1 in mouse protection test; assay type: functional; outline: as §2
[27] = Escherichia coli, read-out: MIC
[28] = Staphylococcus aureus, read-out: MIC

For `O=C(O)c1cn(C2CC2)c2cc(N3CCNCC3)c(F)cc2c1=O` [CIPROFLOXACIN], the “No. of pos rxns” value [1] was 0, the “No. of pos rxns” value [2] was 5 and the PD50 (Escherichia coli [3]) was 0.25 mg/kg. For the same compound, the ED50 (Escherichia coli [3]; Escherichia coli, sc, read-out: PD50) was 0.25 mg/kg, the PD50 (Escherichia coli [4]) was 1.2 mg/kg and the ED50 (Escherichia coli [4]; Escherichia coli, po, read-out: PD50) was 1.2 mg/kg. The MIC (Escherichia coli [5]) was 0.025 µg/mL (≈ 0.0754 µM), the MIC (Escherichia coli [5]; [27]) was 0.025 µg/mL (≈ 0.0754 µM) and the MIC (Escherichia coli [6]) was 0.025 µg/mL (≈ 0.0754 µM). For the same compound, the MIC (Escherichia coli [6]; [27]) was 0.025 µg/mL (≈ 0.0754 µM), the MIC (Klebsiella pneumoniae) was 0.05 µg/mL (≈ 0.151 µM) and the MIC (Klebsiella pneumoniae; Klebsiella pneumoniae, read-out: MIC) was 0.05 µg/mL (≈ 0.151 µM). The PTD50 (Mus musculus [7]) was 172 mg/kg, the PTD50 (Mus musculus [8]) was >300 mg kg-1 and 172 and the MTD (Mus musculus [9]) was 100 mg/kg. The No effect dose (Mus musculus [10]) was 300 mg kg-1 and 100, the No effect dose (Mus musculus [11]) was 100 mg/kg and the “Day of first positve reaction” value (Mus musculus [12]) was 2. It also gave an MTD (Mus musculus [13]) of 300 mg/kg, an MTD (Mus musculus [14]) of 100 mg/kg and an MIC [15] of 0.1 µg/mL (≈ 0.302 µM). The MIC ([15]; Providencia rettgeri, read-out: MIC) was 0.1 µg/mL (≈ 0.302 µM), the PD50 (Pseudomonas aeruginosa [16]) was 5 mg/kg and the ED50 (Pseudomonas aeruginosa [16]; Pseudomonas aeruginosa, sc, read-out: PD50) was 5 mg/kg. For the same compound, the PD50 (Pseudomonas aeruginosa [17]) was 25 mg/kg, the ED50 (Pseudomonas aeruginosa [17]; Pseudomonas aeruginosa, po, read-out: PD50) was 25 mg/kg and the MIC (Pseudomonas aeruginosa [18]) was 0.2 µg/mL (≈ 0.604 µM). The MIC (Pseudomonas aeruginosa [18]; Pseudomonas aeruginosa, read-out: MIC) was 0.2 µg/mL (≈ 0.604 µM), the PD50 (Streptococcus pyogenes [19]) was 19 mg/kg and the ED50 (Streptococcus pyogenes [19]; Streptococcus pyogenes, sc, read-out: PD50) was 19 mg/kg. For the same compound, the PD50 (Streptococcus pyogenes [20]) was 180 mg/kg, the ED50 (Streptococcus pyogenes [20]; Streptococcus pyogenes, po, read-out: PD50) was 180 mg/kg and the MIC (Staphylococcus aureus [21]) was 1.6 µg/mL (≈ 4.83 µM). The MIC (Staphylococcus aureus [21]; [28]) was 1.6 µg/mL (≈ 4.83 µM), the MIC (Staphylococcus aureus [22]) was 0.1 µg/mL (≈ 0.302 µM) and the MIC (Staphylococcus aureus [22]; [28]) was 0.1 µg/mL (≈ 0.302 µM). The MIC (Enterococcus faecalis) was 1.6 µg/mL (≈ 4.83 µM), the MIC (Enterococcus faecalis; Enterococcus faecalis, read-out: MIC) was 1.6 µg/mL (≈ 4.83 µM) and the MIC (Streptococcus pneumoniae [23]) was 0.8 µg/mL (≈ 2.41 µM). For the same compound, the MIC (Streptococcus pneumoniae [23]; Streptococcus pneumoniae, read-out: MIC) was 0.8 µg/mL (≈ 2.41 µM), the MIC (Streptococcus pyogenes [24]) was 0.4 µg/mL (≈ 1.21 µM) and the MIC (Streptococcus pyogenes [24]; Streptococcus pyogenes, read-out: MIC) was 0.4 µg/mL (≈ 1.21 µM). The PD50 (Streptococcus pneumoniae [25]) was 29 mg/kg, the ED50 (Streptococcus pneumoniae [25]; Streptococcus pneumoniae, sc, read-out: PD50) was 29 mg/kg and the PD50 (Streptococcus pneumoniae [26]) was 260 mg/kg. The ED50 (Streptococcus pneumoniae [26]; Streptococcus pneumoniae, po, read-out: PD50) was 260 mg/kg.
